In ChEMBL document CHEMBL3612040, “Discovery of Selective Small Molecule Inhibitors of Monoacylglycerol Acyltransferase 3” (J Med Chem, 2015):

Assays:
[1] = Apparent permeability in RRCK cells; assay type: ADME, cell-based, Canis lupus familiaris, MDCKII-LE; details: dog, MDCK
[2] = Intrinsic clearance in human liver microsomes; assay type: ADME; details: read-out: CLH
[3] = Lipophilicity, logD of the compound at pH 7.4; assay type: physicochemical; details: buffer
Outline: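 Shake-flask octanol:water partition at pH 7.4, with MS analysis of samples.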

[4] = biological target: Cytochrome P450 2C9 (Homo sapiens, UniProt P11712); assay: Drug metabolism in human hepatocytes assessed as CYP2C9-mediated compound oxidation; assay type: ADME, cell-based, Hepatocyte
Chain of Cytochrome P450 2C9 (P11712 whole entry): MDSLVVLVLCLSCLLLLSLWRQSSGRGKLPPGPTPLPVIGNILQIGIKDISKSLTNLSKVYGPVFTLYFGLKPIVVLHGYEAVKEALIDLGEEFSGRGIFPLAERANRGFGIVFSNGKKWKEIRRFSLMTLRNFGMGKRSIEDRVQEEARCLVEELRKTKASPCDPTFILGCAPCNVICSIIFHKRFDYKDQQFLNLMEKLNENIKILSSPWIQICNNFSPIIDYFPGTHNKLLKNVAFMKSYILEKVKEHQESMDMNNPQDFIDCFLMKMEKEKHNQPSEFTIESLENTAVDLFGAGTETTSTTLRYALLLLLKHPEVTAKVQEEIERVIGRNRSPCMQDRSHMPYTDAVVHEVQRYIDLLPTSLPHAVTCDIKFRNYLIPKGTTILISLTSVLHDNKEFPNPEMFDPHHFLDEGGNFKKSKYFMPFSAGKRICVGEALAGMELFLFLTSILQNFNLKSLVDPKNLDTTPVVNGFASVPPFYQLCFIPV

[5] = biological target: CYP2C9 (Homo sapiens, UniProt P11712); assay: Inhibition of CYP2C9 (unknown origin) at 3 uM; assay type: ADME
Chain of CYP2C9 (P11712 whole entry): as above

[6] = system: Hepatocyte; assay: Drug metabolism in human hepatocytes assessed as compound oxidation; assay type: ADME, cell-based
[7] = biological target: T1, CYP2C8 (Homo sapiens, UniProt P10632); assay: Inhibition of CYP2C8 (unknown origin) at 3 uM; assay type: ADME
T1 sequence (P10632 whole entry): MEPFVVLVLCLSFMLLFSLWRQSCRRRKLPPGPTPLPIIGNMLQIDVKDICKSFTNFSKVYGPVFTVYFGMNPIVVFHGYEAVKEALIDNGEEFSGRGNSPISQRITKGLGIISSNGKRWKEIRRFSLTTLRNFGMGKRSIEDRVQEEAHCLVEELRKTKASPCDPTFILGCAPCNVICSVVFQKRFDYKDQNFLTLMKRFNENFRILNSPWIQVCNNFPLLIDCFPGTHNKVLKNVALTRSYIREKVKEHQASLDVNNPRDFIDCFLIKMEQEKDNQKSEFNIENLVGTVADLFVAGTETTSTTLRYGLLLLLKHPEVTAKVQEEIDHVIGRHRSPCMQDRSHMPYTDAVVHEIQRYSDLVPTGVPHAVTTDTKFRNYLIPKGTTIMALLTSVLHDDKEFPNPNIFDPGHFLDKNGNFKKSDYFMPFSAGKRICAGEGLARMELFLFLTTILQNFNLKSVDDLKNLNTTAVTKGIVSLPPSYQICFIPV

[8] = biological target: T2, Diacylglycerol O-acyltransferase 2 (Homo sapiens, UniProt Q96PD7); assay: Inhibition of DGAT2 (unknown origin) using [1-14C]decanoyl-CoA and didecanoyl-sn-glycerol substrates incubated for 40 mins
T2 sequence (Q96PD7 whole entry): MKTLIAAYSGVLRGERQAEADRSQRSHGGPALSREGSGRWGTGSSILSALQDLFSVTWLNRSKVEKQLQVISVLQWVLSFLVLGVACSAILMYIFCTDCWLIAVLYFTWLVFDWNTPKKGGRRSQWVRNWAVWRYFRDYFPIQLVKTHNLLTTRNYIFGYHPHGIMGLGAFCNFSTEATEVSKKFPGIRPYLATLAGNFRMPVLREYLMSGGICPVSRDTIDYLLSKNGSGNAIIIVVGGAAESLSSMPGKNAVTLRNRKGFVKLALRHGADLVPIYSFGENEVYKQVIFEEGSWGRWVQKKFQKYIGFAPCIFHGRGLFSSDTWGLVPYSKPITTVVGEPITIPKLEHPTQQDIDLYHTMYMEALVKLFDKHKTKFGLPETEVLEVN
Outline: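 DGAT2 membrane fraction (0.01 mg/mL) in 100 mM Hepes-NaOH pH 7.4, 20 mM MgCl2, 200 nM MAFP. Compound first held 20 min with 0.04% fatty-acid-free BSA, then preincubated 120 min at RT with enzyme. Started with 30 µM [1-14C]decanoyl-CoA and 125 µM 1,2-didecanoyl-sn-glycerol; ran 40 min at RT, acid-stopped. Labelled TAG read by scintillation after phase partitioning.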

[9] = biological target: T3, Diacylglycerol O-acyltransferase 1 (Homo sapiens, UniProt O75907); assay: Inhibition of DGAT1 (unknown origin) assessed as effect on incorporation of [1-14C]decanoyl moiety into TG using [1-14C]decanoyl-CoA and 1,2-didecanoyl-sn-glycerol as substrates
T3 sequence (O75907 whole entry): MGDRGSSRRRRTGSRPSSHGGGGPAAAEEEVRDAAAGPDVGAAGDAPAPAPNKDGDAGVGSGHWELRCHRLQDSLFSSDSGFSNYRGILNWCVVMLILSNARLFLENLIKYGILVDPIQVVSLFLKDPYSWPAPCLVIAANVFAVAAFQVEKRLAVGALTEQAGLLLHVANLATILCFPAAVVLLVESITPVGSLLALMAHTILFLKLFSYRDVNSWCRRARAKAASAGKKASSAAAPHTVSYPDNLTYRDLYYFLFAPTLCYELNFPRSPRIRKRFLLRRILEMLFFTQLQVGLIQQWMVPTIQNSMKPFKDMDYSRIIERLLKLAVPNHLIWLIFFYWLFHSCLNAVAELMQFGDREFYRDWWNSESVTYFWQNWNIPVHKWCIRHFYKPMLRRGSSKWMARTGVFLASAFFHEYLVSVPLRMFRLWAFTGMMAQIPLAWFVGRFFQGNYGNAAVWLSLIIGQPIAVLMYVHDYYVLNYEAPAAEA

| Structure (SMILES) | Papp [1] | microsomal CLint [2] | logD [3] | Drug metabolism [4] | inhibition at 3 µM [5] | Drug metabolism [6] | inhibition at 3 µM [7] | IC50 [8] | IC50 [9] |
| --- | --- | --- | --- | --- | --- | --- | --- | --- | --- |
| COc1cccc(CC(=O)N2Cc3ccc(S(=O)(=O)Nc4cnn(C(C)C)n4)cc3C2)c1 | 25 ×10⁻⁶ cm/s | < 8 µL/min/mg | 1.4 | – | – | – | – | – | – |
| COc1cccc(CC(=O)N2Cc3ccc(S(=O)(=O)Nc4cnn(C5COC5)n4)cc3C2)c1 | 3 ×10⁻⁶ cm/s | < 8 µL/min/mg | 0.2 | – | – | – | – | – | – |
| COc1cccc(CC(=O)N2Cc3ccc(S(=O)(=O)Nc4cnn(-c5ccccc5)n4)cc3C2)c1 | 15 ×10⁻⁶ cm/s | 273 µL/min/mg | 2.3 | metabolite_detected | 88% | metabolite_detected | 48% | – | – |
| COc1cccc(CC(=O)N2Cc3ccc(S(=O)(=O)Nc4cnn(-c5ccc(F)cc5)n4)cc3C2)c1 | 6 ×10⁻⁶ cm/s | 13 µL/min/mg | 2.5 | – | 95% | – | 62% | – | – |
| COc1cccc(CC(=O)N2Cc3ccc(S(=O)(=O)NCCc4cccc(F)c4)cc3C2)c1 | 8 ×10⁻⁶ cm/s | > 320 µL/min/mg | 3.6 | – | 35% | – | 29% | > 40 µM | 31 µM |
